Measurements published in ChEMBL document CHEMBL4513216, “Probing the Open Global Health Chemical Diversity Library for Multistage-Active Starting Points for Next-Generation Antimalarials” (ACS Infect Dis, 2020).

Experiment: Toxicity liver stage against HepG2, at 10uM
Type: cell-based
Design: test concentration 10 uM, cell line HepG2-A16-CD81EGFP
Conditions: human, HepG2-A16-CD81EGFP cells; read-out: INHIBITION
How it was run: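 Uninfected HepG2-A16-CD81EGFP cells, 3 × 10^3 per well, 1536-well, plated on prespotted compound at 10 μM final, parasite-free screening media added to match infected plates; puromycin 10 μM positive, DMSO 0.5% negative; run in parallel with 48 h PbLuc assay at 37 °C, 5% CO2; viability by CellTiter-Glo luminescence, normalized to controls.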

Structure (SMILES) | cytotoxicity at 10 µM
COC(=O)[C@H]1CN(C(=O)NC(C)C)CCN1C(=O)c1cccs1 | -0.832%
CN(CC(=O)N1CCC(Oc2ccc(C(F)(F)F)cn2)CC1)S(C)(=O)=O | 1.97%
COc1ccc(S(=O)(=O)NCCC(O)c2cc(C)oc2C)c(C)c1 (stereo unspecified) | -0.165%
O=C1CC2(CCN(S(=O)(=O)c3cccs3)C2)CN1c1cccc(F)c1 (stereo unspecified) | -1.51%
CN(C)c1ncc(-c2cc(C(=O)NC(C)(C)CO)n(CC3CC3)c2)cn1 | -13.4%
Cn1cccc1C(=O)NCc1cnc2n1CCN(c1ccccn1)C2 | -2.74%
COC[C@@]12CCO[C@@H]1CCN(C(=O)Cc1cccc(F)c1)C2 | -8.95%
COc1nn(C)c2c1CCCN(C(=O)c1cccs1)C2 | 8.36%
O=C(c1cnccn1)N1CCN(CC2CC2)c2ncccc2C1 | -3.99%
Cc1nc(N2CCCC2)nc2c1CCN(C(=O)C1CCC1)CC2 | 3.39%
CC(O)CNC(=O)c1nc(Cc2c(Cl)cccc2Cl)no1 (stereo unspecified) | 3%
CC(C)n1[nH]c(=O)c2c1NC(=O)CC2c1ccc2ncccc2c1 (stereo unspecified) | 9.76%
CC1CCN(C(=O)C(C)Oc2ccc3c(c2)OCO3)CC1 (stereo unspecified) | -1.9%
CC1=C(C(N)=O)C(c2cn(C)nc2C)N2C(=O)CSC2=N1 (stereo unspecified) | 4.43%
Cc1cccc(CNC(=O)CC2CCN(S(C)(=O)=O)CC2)n1 | -1.57%
CC(=O)N1CCC(c2cnc(NC3CCOCC3)cn2)CC1 | -3.73%
O=C1CN(C(=O)C2CN(c3ccc(F)cc3)CCO2)CCN1 (stereo unspecified) | 3.04%
CN(C)S(=O)(=O)N1CC(c2nc(N)ncc2-c2ccc(F)cc2)C1 | -4.64%
Cn1ccnc1CN1CCC(CCCc2ccccn2)(C(N)=O)CC1 | -1.31%
Cc1cncnc1C1CCN(CCO)CC1 | -7.26%
Cc1nc(C2CN(C)CCO2)cc(N2CCC(C(N)=O)CC2)n1 (stereo unspecified) | -22.8%
CNc1nccnc1C1CCN(C(C)C)CC1 | -25.2%
CCC(C(=O)NCCc1ccn(-c2ccccc2)n1)N1CCCC1=O (stereo unspecified) | 6.18%

Structure (SMILES) | cytotoxicity at 10 µM
COC(=O)[C@H](C)NC(=O)c1nc(C2CC2)n(-c2ccccc2Cl)n1 | -1.76%
CN(C)C(=O)CNC(=O)c1nc(C2CC2)n(-c2ccccc2Cl)n1 | -2.03%
Cc1nnc(NCc2ccc(SC(F)F)cc2)o1 | 6.48%
CN1CCCN(S(=O)(=O)c2cn(C)cn2)c2cc(F)ccc21 | 6.06%
CCN(CCNS(=O)(=O)C1CCOCC1)C(=O)OC(C)(C)C | -1.8%
Cc1ncsc1C(=O)NCC1SCCc2ccccc21 (stereo unspecified) | -8.21%
CCN(CC)C(=O)CN(C)C(=O)c1cccn1CCc1ccccc1 | 1.98%
NC(=O)N1CCCC(C(=O)NCCOc2ccc(F)cc2F)C1 (stereo unspecified) | 3.26%
CC(O)(CNc1ccc(Cl)c(C#N)n1)c1ccsc1 (stereo unspecified) | 3.39%
CNC(=O)c1cccnc1NCCOc1ccc(CC#N)cc1 | -1.53%
Cc1csc(C(C)(C)NCc2ncc(-c3ccccc3)o2)n1 | 7.95%
Cc1c(NC(C)C(C)C)cccc1C(=O)NCc1nnc(C)n1C (stereo unspecified) | 6.45%
COc1ccc(C(=O)NCC(=O)N(Cc2ccsc2)C2CC2)cc1OC | 0.995%
Cc1ccnc(NCc2cccc(OCCN3CCOCC3)c2)n1 | 2.5%
Cn1c(=O)ccn(CC(=O)Nc2cnccc2O)c1=O | 2.13%
CCOc1ccc(NS(=O)(=O)c2cc(C)c(C(=O)O)s2)c(C)c1 | -3.21%
O=C(Cc1cccc(F)c1)NCCNCC1CNc2ccnn2C1 (stereo unspecified) | 2.04%
Cn1cnc(S(=O)(=O)N2CCOCC2)c1Cl | 5.9%
COC(=O)CN1CCN(c2cccc(C)c2)CC1 | 3.54%
O=C(c1ccc(-c2ccccc2)[nH]c1=O)N1CCCn2ncnc21 | 1.46%
COc1ccc(C2CCCN2C(=O)NCCNc2ccccn2)cc1 (stereo unspecified) | 6.64%
Cc1cn(-c2ccccc2)nc1NS(=O)(=O)c1ccc(C(=O)O)cc1F | -2.59%
O=C(NCCCn1nc2ccccn2c1=O)NCC(C1CC1)C1CC1 | 6.01%

Structure (SMILES) | cytotoxicity at 10 µM
CC(C)C1CN(S(=O)(=O)c2cccc(C#N)c2)CCS1 (stereo unspecified) | 1.06%
CN(C)S(=O)(=O)Nc1ccc(-n2nncc2C(F)(F)F)cc1 | -2.64%
O=C(Nc1nnc(N2CCCCC2)[nH]1)c1cccs1 | -10.7%
CC(C)c1ocnc1C(=O)N1CCCC(c2ccn[nH]2)C1 (stereo unspecified) | -3.92%
OC(CN(Cc1ccccc1)Cc1ccon1)c1ccco1 (stereo unspecified) | 4.42%
CCc1cc(NC(=O)c2cccc(OCC(F)(F)F)n2)[nH]n1 | -1.42%
CC(=O)N1CCC(NC(=O)N2CCCC2c2ccsc2)CC1 (stereo unspecified) | 0.421%
CCCC(C)(C)NC(=O)c1cnc(C)s1 | 4.51%
COc1ccccc1CC(C)(C)NC(=O)CNS(C)(=O)=O | 4.21%
CN(C)C(=O)CNC(CC(F)(F)F)c1ccc(F)cc1 (stereo unspecified) | -3.08%
Cc1ccsc1CNC(=O)c1ccc2c(c1)CCC(=O)N2 | 4.91%
Cc1nn(C)c(Oc2ccccc2)c1CNC1CCCCNC1=O (stereo unspecified) | 2.56%
CC(C)Cc1nc(CNCc2cccc(N3CCCC3=O)c2)no1 | 0.753%
CC(C)N(Cc1cccnc1)C(=O)CNc1ccc(C#N)cc1 | 1.44%
CCn1c(CN2CCCC(Cn3cncn3)C2)nc2c(F)cccc21 (stereo unspecified) | 6.49%
Cn1cnc2cc(C(=O)NS(=O)(=O)CC3CCCC3)ccc21 | -3.2%
Cc1csc(N2CCN(CCCN3CCCC3=O)CC2)n1 | 3.92%
O=C(NC1CCN(c2ncccc2F)C1)c1cccc(-n2ccnn2)c1 (stereo unspecified) | 7.49%
CCc1nnc2n1CCN(Cc1csc(-c3cnn(C)c3)n1)C2 | 18.4%
O=C(c1ccccn1)N1C[C@@H](OCc2cccnc2)[C@H]2OCCC[C@@H]21 | -0.187%
CCn1nc(C)c(CCNC(=O)C2CCCN(C(C)=O)C2)c1C (stereo unspecified) | -20.8%
CCc1cnc(C)nc1NC1CC(=O)N(CC2CCCCC2)C1 (stereo unspecified) | -6.38%
Cc1nc2c(c(=O)n1C)CN(C(=O)C1CCCN(C(N)=O)C1)C2 (stereo unspecified) | -2.38%

Structure (SMILES) | cytotoxicity at 10 µM
COCc1nc(N(C)CCSc2ccccc2)c2cnn(C)c2n1 | 1.98%
CCC(=O)c1ccc(OCC(=O)N2CCNCC2C(=O)NC2CC2)cc1 (stereo unspecified) | -3.28%
COCCN1CCC(c2nc3c([nH]2)CC(C)(C)CNC3=O)C1 (stereo unspecified) | -2.18%
CC(C)(C)c1noc(-c2nc3c([nH]2)CCCNC3=O)n1 | -3.83%
COc1ccc(C(=O)C2CCCN(Cc3ccccc3O)C2)c(OC)c1 (stereo unspecified) | 5.45%
CCNC(=O)[C@@H]1C[C@H](NC(=O)c2cc(CC)n[nH]2)CN1Cc1ccsc1 | -5.92%
O=C(CN1CCNCC1)NCc1ccc2sccc2c1 | 1.16%
Cc1cnc(NC(=O)c2cccc(CN(C)Cc3ccno3)c2)s1 | 61.3%
O=C(CC[C@@H]1CCCN2CCCC[C@H]12)NCCc1nc(O)cc(O)n1 | -0.392%
Cc1cc(CN(C)C(=O)CN2CC3(CCNCC3)OC2=O)no1 | 3.19%
CC(C)n1cnnc1CN(C)Cc1cnc(-c2ccco2)nc1 | 10.8%
Cc1cnc(NCCc2c[nH]cn2)nc1-c1ccnn1C | -2.53%
Cc1ncsc1CCC(=O)NCc1csc(N2CCCC2)n1 | -2.56%
CC(C)Cc1cc(C(=O)NCC(O)c2ccc(F)cc2)n(C)n1 (stereo unspecified) | -2.96%
Cc1noc(CC2CCN(C(=O)C(c3ccccc3C)N(C)C)CC2)n1 (stereo unspecified) | 1.86%
COCc1ncc(CN2CCC(Oc3ccccc3OC)CC2)cn1 | -1.77%
CC1CN(CC(=O)NCc2ccccn2)CCN1Cc1nccn1C (stereo unspecified) | -4.07%
CC(C)CCN(C)Cc1nc2c(cnn2C)c(=O)[nH]1 | -11.2%
Cc1cc(C(=O)NCc2ccnc(OCC(F)(F)F)c2)on1 | -9.63%
CCN(CC)C(=O)c1ccc(-n2ncc(C#N)c2N)cc1 | 0.796%
CCOc1ncccc1NC(=O)NC1CCN(c2ncccn2)CC1 | -33.3%
Cc1nn(C)c(C)c1C1CCCN1Cc1nc2ccccc2o1 (stereo unspecified) | -20.6%
CC(=O)N(Cc1ncc(C)o1)C1CCN(Cc2ccccc2F)C1 (stereo unspecified) | -8.08%

Structure (SMILES) | cytotoxicity at 10 µM
C1CC(NCc2nnc(C3CC3)o2)CN(Cc2noc(C3CC3)n2)C1 (stereo unspecified) | -19%
O=C(NCCC(=O)N1CCCc2ccccc21)c1cc(F)cc(F)c1 | -6.14%
CC(C)c1nc(CN2CCCC(O)C2)cs1 (stereo unspecified) | -7.13%
CCc1noc(CN2CCN(C(=O)c3ccccn3)CC2)n1 | -0.775%
Cc1ccc(CSCCn2nc3ccccn3c2=O)cc1 | 5.64%
N#Cc1ccnc(N2CCN(C(=O)NC3CCS(=O)(=O)C3)CC2)c1 (stereo unspecified) | -6.83%
CCCNC(=O)[C@@H]1CCCN1[C@@H](C(=O)NC)C1CC1 | 1.32%
CCN(CC)Cc1cc(=O)n2c(n1)CN(C(=O)c1ccnnc1)CCC2 | 6.66%
c1cc(CN2CCC3(CCOCC3COCC3CC3)CC2)ccn1 (stereo unspecified) | -9.52%
Cc1nn(C)c(N(C)C)c1CNCCOc1ccc2c(c1)OCO2 | -1.34%
O=C(NC[C@]12COC[C@H]1CN(Cc1nccs1)C2)N1CCCC1 | -7.27%
CN(C)Cc1nnn2c1CN(Cc1cccnc1)CCC2 | 5.69%
Cc1nc(CN2CC[C@H]3[C@@H]2CCC(=O)N3c2cnn(C)c2)cs1 | 11.3%
O=C(O)c1c(-c2cccnc2)ncc2c1CCN(CC1CCOC1)C2 (stereo unspecified) | -2.55%
COc1cc(N2CC[C@@H]3O[C@H](C(=O)N(C)C)C[C@@H]32)ncn1 | 1.14%
CCCS(=O)(=O)N1C[C@@H](Oc2ccccn2)[C@H]2OCCC[C@H]21 | 0.516%
Cc1noc([C@@H]2C[C@@H]3CCN(c4nnc(C)s4)C[C@H]3O2)n1 | 5.35%
CC(=O)N(C)C1CCC2(CC1)CNC(=O)c1cc(C)ccc1O2 (stereo unspecified) | -35.4%
O=c1[nH]c2cn(-c3ccc(Cl)cc3)c(=O)n2[nH]1 | 2.43%
